Consider 13 compounds from ChEMBL document CHEMBL4680191, “Discovery of novel akt1 inhibitor induces autophagy associated death in hepatocellular carcinoma cells” (Eur J Med Chem, 2020).

Sequence of RAC-beta serine/threonine-protein kinase (Homo sapiens), P31751 [S474D] (P31751 whole entry S474D): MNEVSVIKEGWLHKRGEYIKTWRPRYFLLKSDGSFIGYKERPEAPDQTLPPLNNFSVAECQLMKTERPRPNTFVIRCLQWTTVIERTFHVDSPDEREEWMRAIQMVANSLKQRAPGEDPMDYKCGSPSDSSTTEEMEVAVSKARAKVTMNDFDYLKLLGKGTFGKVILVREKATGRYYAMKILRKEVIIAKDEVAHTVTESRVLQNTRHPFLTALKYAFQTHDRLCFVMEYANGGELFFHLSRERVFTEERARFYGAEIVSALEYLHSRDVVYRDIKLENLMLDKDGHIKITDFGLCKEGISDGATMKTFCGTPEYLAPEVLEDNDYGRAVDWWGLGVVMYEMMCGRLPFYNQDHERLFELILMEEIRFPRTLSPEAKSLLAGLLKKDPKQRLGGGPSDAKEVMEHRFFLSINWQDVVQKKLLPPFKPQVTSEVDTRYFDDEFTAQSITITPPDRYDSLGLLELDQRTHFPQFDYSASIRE
Sequence of RAC-gamma serine/threonine-protein kinase (Homo sapiens), Q9Y243 [S472D] (Q9Y243 whole entry S472D): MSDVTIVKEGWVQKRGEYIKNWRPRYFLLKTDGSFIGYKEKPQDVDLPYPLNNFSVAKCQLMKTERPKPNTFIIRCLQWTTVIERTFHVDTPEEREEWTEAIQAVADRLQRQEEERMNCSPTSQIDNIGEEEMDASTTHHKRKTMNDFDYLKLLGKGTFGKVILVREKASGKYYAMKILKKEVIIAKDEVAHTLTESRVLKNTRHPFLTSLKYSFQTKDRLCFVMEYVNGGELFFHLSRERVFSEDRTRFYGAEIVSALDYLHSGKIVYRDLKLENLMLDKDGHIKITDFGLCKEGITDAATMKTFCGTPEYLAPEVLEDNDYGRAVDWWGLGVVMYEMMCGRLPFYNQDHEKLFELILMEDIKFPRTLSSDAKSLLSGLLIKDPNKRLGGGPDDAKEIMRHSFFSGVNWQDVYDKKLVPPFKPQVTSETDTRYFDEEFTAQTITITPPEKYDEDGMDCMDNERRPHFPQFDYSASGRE

The first experiment has as its system RAC-gamma serine/threonine-protein kinase (Homo sapiens), Q9Y243 [S472D]. As to the kind of experiment: Inhibition of full length human Akt3 S472D mutant assessed as remaining activity at 1 uM using GRPRTSSFAEGKK as substrate incubated for 40 mins by scintillation counting method relative to control. The gist of the method:
(§1)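 Eurofins KinaseProfiler kinase assay on human Akt1, Akt2 and Akt3. Compounds were tested at 1 µM. Residual kinase activity is reported as % of control.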
Take `COc1ccc(C(CNC(C)C)C(=O)N2CCN(c3ncnc4sc5c(c34)CCC5)CC2)cc1` (configuration not stated): the Activity is 42%.
On the same count and under the same terms, for `CCCCNCC(C(=O)N1CCN(c2ncnc3sc4c(c23)CCN(C)C4)CC1)c1ccc(Cl)cc1` (configuration not stated) the value was 84%.
Consider `CC(C)NCC(C(=O)N1CCN(c2ncnc3sc4c(c23)CCN(C)C4)CC1)c1ccc(F)cc1` (configuration not stated), for which the Activity worked out at 87%.
The same measure, in the same setting: under `CC(C)NCC(C(=O)N1CCN(c2ncnc3sc4c(c23)CCN(C(=O)N(C)C)C4)CC1)c1ccc(Cl)cc1` (configuration not stated) stands 87%.
The same measure, in the same setting: under `CN1CCc2c(sc3ncnc(N4CCN(C(=O)C(CNC5CCCC5)c5ccc(Cl)cc5)CC4)c23)C1` (configuration not stated) stands 76%; under `CC(C)NCC(C(=O)N1CCN(c2ncnc3sc4c(c23)CCC4)CC1)c1ccc(Cl)cc1` (configuration not stated), 19%; under `CC(C)NCC(C(=O)N1CCN(c2ncnc3sc4c(c23)CCN(C)C4)CC1)c1ccccc1Cl` (configuration not stated), 76%.
`CC(C)NCC(C(=O)N1CCN(c2ncnc3sc4c(c23)CCCC4)CC1)c1ccc(Cl)cc1` (configuration not stated): the Activity turned out to be 63%.
On to `CCNCC(C(=O)N1CCN(c2ncnc3sc4c(c23)CCN(C)C4)CC1)c1ccc(Cl)cc1` (configuration not stated), for which the Activity came to 74%.
In the case of `CCN1CCc2c(sc3ncnc(N4CCN(C(=O)C(CNC(C)C)c5ccc(Cl)cc5)CC4)c23)C1` (configuration not stated), the Activity is 71%.
`CC(C)NCC(C(=O)N1CCN(c2ncnc3sc4c(c23)CCN(Cc2ccccc2)C4)CC1)c1ccc(Cl)cc1` (configuration not stated): the Activity amounted to 71%.
On the same count and under the same terms, for `Cc1ccc(C(CNC(C)C)C(=O)N2CCN(c3ncnc4sc5c(c34)CCN(C)C5)CC2)cc1` (configuration not stated) the value was 73%; for `CC(C)NCC(C(=O)N1CCN(c2ncnc3sc4c(c23)CCN(C2CC2)C4)CC1)c1ccc(Cl)cc1` (configuration not stated), 70%.

A further experiment concerns the target cAMP-dependent protein kinase catalytic subunit alpha (Homo sapiens) (UniProt P17612). As to the kind of experiment: Inhibition of full length human PKAcalpha assessed as remaining activity at 1 uM using LRRASLG as substrate incubated for 40 mins by scintillation counting method relative to control. In outline:
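Run as an outsourced KinaseProfiler service, with human PKA and Akt1, Akt2 and Akt3 in the same panel. Each compound was tested at a single 1 µM concentration, and the result is reported as kinase activity remaining, as a percentage of control.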
As for `COc1ccc(C(CNC(C)C)C(=O)N2CCN(c3ncnc4sc5c(c34)CCC5)CC2)cc1` (configuration not stated), the Activity was 66%.
The same measure, in the same setting: under `CCCCNCC(C(=O)N1CCN(c2ncnc3sc4c(c23)CCN(C)C4)CC1)c1ccc(Cl)cc1` (configuration not stated) stands 81%; under `CC(C)NCC(C(=O)N1CCN(c2ncnc3sc4c(c23)CCN(C)C4)CC1)c1ccc(F)cc1` (configuration not stated), 97%.
Still for that read-out and setting: for `CC(C)NCC(C(=O)N1CCN(c2ncnc3sc4c(c23)CCN(C(=O)N(C)C)C4)CC1)c1ccc(Cl)cc1` (configuration not stated) the value was 80%; for `CN1CCc2c(sc3ncnc(N4CCN(C(=O)C(CNC5CCCC5)c5ccc(Cl)cc5)CC4)c23)C1` (configuration not stated), 82%; for `CC(C)NCC(C(=O)N1CCN(c2ncnc3sc4c(c23)CCC4)CC1)c1ccc(Cl)cc1` (configuration not stated), 45%.
Turning to `CC(C)NCC(C(=O)N1CCN(c2ncnc3sc4c(c23)CCN(C)C4)CC1)c1ccccc1Cl` (configuration not stated), the Activity was 86%.
On to `CC(C)NCC(C(=O)N1CCN(c2ncnc3sc4c(c23)CCCC4)CC1)c1ccc(Cl)cc1` (configuration not stated), for which the Activity came out at 78%.
As to `CCNCC(C(=O)N1CCN(c2ncnc3sc4c(c23)CCN(C)C4)CC1)c1ccc(Cl)cc1` (configuration not stated), the Activity stood at 91%.
Same read-out and setting: for `CCN1CCc2c(sc3ncnc(N4CCN(C(=O)C(CNC(C)C)c5ccc(Cl)cc5)CC4)c23)C1` (configuration not stated) the value was 87%; for `CC(C)NCC(C(=O)N1CCN(c2ncnc3sc4c(c23)CCN(Cc2ccccc2)C4)CC1)c1ccc(Cl)cc1` (configuration not stated), 80%; for `Cc1ccc(C(CNC(C)C)C(=O)N2CCN(c3ncnc4sc5c(c34)CCN(C)C5)CC2)cc1` (configuration not stated), 90%.
On the same count and under the same terms, under `CC(C)NCC(C(=O)N1CCN(c2ncnc3sc4c(c23)CCN(C2CC2)C4)CC1)c1ccc(Cl)cc1` (configuration not stated) stands 92%.

For another experiment, the species on record is Homo sapiens. As to the kind of experiment: Inhibition of full length human Akt1 […] mutant assessed as remaining activity at 1 uM using GRPRTSSFAEGKK as substrate incubated for 40 mins by scintillation counting method relative to control. The gist of the method: as §1
As for `COc1ccc(C(CNC(C)C)C(=O)N2CCN(c3ncnc4sc5c(c34)CCC5)CC2)cc1` (configuration not stated), the Activity is 18%.
Same read-out and setting: under `CCCCNCC(C(=O)N1CCN(c2ncnc3sc4c(c23)CCN(C)C4)CC1)c1ccc(Cl)cc1` (configuration not stated) stands 81%; under `CC(C)NCC(C(=O)N1CCN(c2ncnc3sc4c(c23)CCN(C)C4)CC1)c1ccc(F)cc1` (configuration not stated), 88%.
In the case of `CC(C)NCC(C(=O)N1CCN(c2ncnc3sc4c(c23)CCN(C(=O)N(C)C)C4)CC1)c1ccc(Cl)cc1` (configuration not stated), the Activity was determined as 86%.
The same measure, in the same setting: under `CN1CCc2c(sc3ncnc(N4CCN(C(=O)C(CNC5CCCC5)c5ccc(Cl)cc5)CC4)c23)C1` (configuration not stated) stands 82%; under `CC(C)NCC(C(=O)N1CCN(c2ncnc3sc4c(c23)CCC4)CC1)c1ccc(Cl)cc1` (configuration not stated), 11%.
Turning to `CC(C)NCC(C(=O)N1CCN(c2ncnc3sc4c(c23)CCN(C)C4)CC1)c1ccccc1Cl` (configuration not stated), the Activity was 96%.
The same measure, in the same setting: under `CC(C)NCC(C(=O)N1CCN(c2ncnc3sc4c(c23)CCCC4)CC1)c1ccc(Cl)cc1` (configuration not stated) stands 55%; under `CCNCC(C(=O)N1CCN(c2ncnc3sc4c(c23)CCN(C)C4)CC1)c1ccc(Cl)cc1` (configuration not stated), 95%; under `CCN1CCc2c(sc3ncnc(N4CCN(C(=O)C(CNC(C)C)c5ccc(Cl)cc5)CC4)c23)C1` (configuration not stated), 73%.
Still for that read-out and setting: under `CC(C)NCC(C(=O)N1CCN(c2ncnc3sc4c(c23)CCN(Cc2ccccc2)C4)CC1)c1ccc(Cl)cc1` (configuration not stated) stands 71%.
On the same count and under the same terms, for `Cc1ccc(C(CNC(C)C)C(=O)N2CCN(c3ncnc4sc5c(c34)CCN(C)C5)CC2)cc1` (configuration not stated) the value was 78%.
Regarding `CC(C)NCC(C(=O)N1CCN(c2ncnc3sc4c(c23)CCN(C2CC2)C4)CC1)c1ccc(Cl)cc1` (configuration not stated), the Activity was 77%.

In a further experiment the test system is RAC-beta serine/threonine-protein kinase (Homo sapiens), P31751 [S474D]. As to the kind of experiment: Inhibition of full length human Akt2 S474D mutant assessed as remaining activity at 1 uM using GRPRTSSFAEGKK as substrate incubated for 40 mins by scintillation counting method relative to control. In outline:
as §1
Turning to `COc1ccc(C(CNC(C)C)C(=O)N2CCN(c3ncnc4sc5c(c34)CCC5)CC2)cc1` (configuration not stated), the Activity came to 86%.
On the same count and under the same terms, under `CCCCNCC(C(=O)N1CCN(c2ncnc3sc4c(c23)CCN(C)C4)CC1)c1ccc(Cl)cc1` (configuration not stated) stands 93%; under `CC(C)NCC(C(=O)N1CCN(c2ncnc3sc4c(c23)CCN(C)C4)CC1)c1ccc(F)cc1` (configuration not stated), 111%; under `CC(C)NCC(C(=O)N1CCN(c2ncnc3sc4c(c23)CCN(C(=O)N(C)C)C4)CC1)c1ccc(Cl)cc1` (configuration not stated), 95%.
Same read-out and setting: under `CN1CCc2c(sc3ncnc(N4CCN(C(=O)C(CNC5CCCC5)c5ccc(Cl)cc5)CC4)c23)C1` (configuration not stated) stands 81%.
Still for that read-out and setting: under `CC(C)NCC(C(=O)N1CCN(c2ncnc3sc4c(c23)CCC4)CC1)c1ccc(Cl)cc1` (configuration not stated) stands 57%; under `CC(C)NCC(C(=O)N1CCN(c2ncnc3sc4c(c23)CCN(C)C4)CC1)c1ccccc1Cl` (configuration not stated), 83%; under `CC(C)NCC(C(=O)N1CCN(c2ncnc3sc4c(c23)CCCC4)CC1)c1ccc(Cl)cc1` (configuration not stated), 72%.
Regarding `CCNCC(C(=O)N1CCN(c2ncnc3sc4c(c23)CCN(C)C4)CC1)c1ccc(Cl)cc1` (configuration not stated), the Activity turned out to be 107%.
For `CCN1CCc2c(sc3ncnc(N4CCN(C(=O)C(CNC(C)C)c5ccc(Cl)cc5)CC4)c23)C1` (configuration not stated), the Activity was 82%.
Same read-out and setting: under `CC(C)NCC(C(=O)N1CCN(c2ncnc3sc4c(c23)CCN(Cc2ccccc2)C4)CC1)c1ccc(Cl)cc1` (configuration not stated) stands 77%.
For the compound `Cc1ccc(C(CNC(C)C)C(=O)N2CCN(c3ncnc4sc5c(c34)CCN(C)C5)CC2)cc1` (configuration not stated), the Activity was found to be 73%.
Still for that read-out and setting: under `CC(C)NCC(C(=O)N1CCN(c2ncnc3sc4c(c23)CCN(C2CC2)C4)CC1)c1ccc(Cl)cc1` (configuration not stated) stands 71%.
